Test results as given in ChEMBL document CHEMBL4152367, “Discovery of a Potent Thiazolidine Free Fatty Acid Receptor 2 Agonist with Favorable Pharmacokinetic Properties” (J Med Chem, 2018).
Active and inactive are the calls of the source. No cut-off for these calls is given here.

What was measured:
[1] = target: Free fatty acid receptor 1 (Homo sapiens) (UniProt O14842); test: Agonist activity at human FFA1R expressed in HEK293 cells assessed as induction of calcium flux at 10 uM by fluorimetry; type: functional, cell-based
Free fatty acid receptor 1 (Homo sapiens), sequence (O14842 whole entry): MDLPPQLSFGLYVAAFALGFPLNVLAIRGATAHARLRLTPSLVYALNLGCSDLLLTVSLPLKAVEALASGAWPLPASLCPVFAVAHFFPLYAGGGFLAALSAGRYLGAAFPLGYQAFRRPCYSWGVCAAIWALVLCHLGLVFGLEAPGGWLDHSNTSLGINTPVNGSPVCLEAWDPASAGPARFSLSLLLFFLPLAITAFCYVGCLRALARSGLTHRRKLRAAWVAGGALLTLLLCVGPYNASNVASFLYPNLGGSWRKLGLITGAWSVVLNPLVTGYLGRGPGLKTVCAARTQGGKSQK

[2] = target: Free fatty acid receptor 1 (Homo sapiens) (UniProt O14842); test: Antagonist activity at human FFA1 receptor expressed in HEK293 cells assessed as inhibition of linoleic acid-induced calcium flux at 10 uM by fluorimetry; type: functional, cell-based
[3] = target: T1, Free fatty acid receptor 4 (Homo sapiens) (UniProt Q5NUL3); test: Antagonist activity at human FFA4 receptor expressed in HEK293 cells assessed as inhibition of GW9508-induced of calcium flux at 10 uM by fluorimetry; type: functional, cell-based
T1 sequence (whole entry): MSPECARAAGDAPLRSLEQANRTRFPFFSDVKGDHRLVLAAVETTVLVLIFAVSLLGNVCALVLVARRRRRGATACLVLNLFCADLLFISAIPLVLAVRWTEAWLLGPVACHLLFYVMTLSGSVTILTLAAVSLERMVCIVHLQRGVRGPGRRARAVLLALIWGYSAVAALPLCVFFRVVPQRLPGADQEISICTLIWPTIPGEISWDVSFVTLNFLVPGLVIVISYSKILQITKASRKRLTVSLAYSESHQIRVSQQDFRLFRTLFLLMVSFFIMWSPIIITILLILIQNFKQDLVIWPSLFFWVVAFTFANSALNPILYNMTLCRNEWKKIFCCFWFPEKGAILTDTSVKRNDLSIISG

[4] = target: T2, Peroxisome proliferator-activated receptor gamma (Homo sapiens) (UniProt P37231); test: Agonist activity at human PPARgamma expressed in Escherichia coli assessed as induction of calcium flux at 10 uM by fluorimetry
T2 sequence (whole entry): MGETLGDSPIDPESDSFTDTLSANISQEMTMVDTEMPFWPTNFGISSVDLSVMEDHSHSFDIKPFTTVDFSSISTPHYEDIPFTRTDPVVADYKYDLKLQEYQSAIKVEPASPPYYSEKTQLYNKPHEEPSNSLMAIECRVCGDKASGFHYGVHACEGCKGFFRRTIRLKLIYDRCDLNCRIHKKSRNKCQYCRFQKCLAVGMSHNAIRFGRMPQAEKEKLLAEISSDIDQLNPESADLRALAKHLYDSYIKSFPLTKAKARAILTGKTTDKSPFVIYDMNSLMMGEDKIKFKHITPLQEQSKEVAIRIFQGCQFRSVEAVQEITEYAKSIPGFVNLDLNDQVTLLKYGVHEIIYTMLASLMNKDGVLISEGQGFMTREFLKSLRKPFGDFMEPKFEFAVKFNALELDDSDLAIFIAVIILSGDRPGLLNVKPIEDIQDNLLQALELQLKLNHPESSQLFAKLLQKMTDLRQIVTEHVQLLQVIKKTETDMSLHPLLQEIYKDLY

[5] = target: T3, Oxysterols receptor LXR-alpha (Homo sapiens) (UniProt Q13133); test: Agonist activity at human LXRalpha expressed in Escherichia coli assessed as induction of calcium flux at 10 uM by fluorimetry
T3 sequence (whole entry): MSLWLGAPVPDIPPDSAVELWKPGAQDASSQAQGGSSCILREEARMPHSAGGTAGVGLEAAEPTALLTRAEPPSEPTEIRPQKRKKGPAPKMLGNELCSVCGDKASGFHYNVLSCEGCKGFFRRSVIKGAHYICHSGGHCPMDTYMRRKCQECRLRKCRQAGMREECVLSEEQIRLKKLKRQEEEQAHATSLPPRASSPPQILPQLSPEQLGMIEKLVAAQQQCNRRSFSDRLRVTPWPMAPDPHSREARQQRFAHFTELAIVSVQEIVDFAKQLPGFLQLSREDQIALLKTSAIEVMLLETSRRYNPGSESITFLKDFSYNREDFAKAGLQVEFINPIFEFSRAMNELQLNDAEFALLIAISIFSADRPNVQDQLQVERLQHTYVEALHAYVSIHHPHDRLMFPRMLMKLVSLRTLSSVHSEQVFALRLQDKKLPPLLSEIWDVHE

[6] = target: T3, Oxysterols receptor LXR-alpha (Homo sapiens); test: Antagonist activity at human LXRalpha expressed in Escherichia coli assessed as inhibition of T0901317-induced calcium flux at 10 uM by fluorimetry
[7] = Octanol/PBS buffer partition co-efficient, log D of the compound at pH 7.4 after 24 hrs by HPLC analysis; type: physicochemical
[8] = Chemical stability of the compound in PBS buffer at 37 degC after 3 weeks; type: physicochemical; details: read-out: Stability
Procedure, shortened: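 Chemical stability: 50 µM compound (diluted from 10 mM DMSO stock) in 10 mM phosphate buffer, pH 7.4, shaken at 37 °C; sampled at intervals over 3 weeks. Remaining compound by HPLC peak area relative to the 0 time point; duplicate runs, each injected twice.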

[9] = Chemical stability of the compound in FaSSGF after 2 hrs; type: ADME, physicochemical; details: read-out: Stability
Procedure, shortened: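 Simulated-fluid stability: 50 µM compound in FaSSIF or FaSSGF (from 10 mM DMSO stock), shaken at 37 °C for 0 and 120 min. Quenched with acetonitrile containing 0.5% HCOOH, centrifuged, supernatant by HPLC. Stability from peak area relative to the 0 min sample; duplicates, mean reported.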

[10] = Metabolic stability in mouse liver microsomes assessed as compound remaining at 1 uM after 1 hr by HPLC method; type: ADME, microsome; details: read-out: Stability
Procedure, shortened: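 Mouse liver microsomes 0.5 mg/mL with 1 µM test compound in 0.1 M PBS pH 7.4 plus NADPH. Pre-incubated 5 min at 37 °C before microsome addition, then 1 h at 37 °C with shaking. Quenched with ice-cold MeOH/MeCN 1:1, centrifuged; HPLC analysis relative to the 0 min sample.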

[11] = Metabolic stability in Balb/c mouse primary hepatocytes assessed as compound recovery after 2 hrs by LC-MS/MS analysis; type: ADME, cell-based, Hepatocyte; details: read-out: Drug recovery
[12] = Half life in Balb/c mouse at 5 mg/kg, iv by HPLC-MS/MS analysis; type: ADME, organism-based; details: in vivo
Procedure, shortened: (§1)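 Balb/c mice dosed at 5 mg/kg iv or 10 mg/kg po. Plasma concentrations over time used to derive t1/2, AUC0–∞, Vd and total clearance (iv), and tmax, Cmax, AUC0–∞ and oral bioavailability (po).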

[13] = AUC (0 to infinity) in Balb/c mouse at 5 mg/kg, iv by HPLC-MS/MS analysis; type: ADME, organism-based; set-up: dose 5 mg/kg, time infinity, route intravenous; details: in vivo; procedure, shortened: as §1
[14] = Volume of distribution in Balb/c mouse at 5 mg/kg, iv by HPLC-MS/MS analysis; type: ADME, organism-based; details: in vivo; procedure, shortened: as §1
[15] = Total clearance in Balb/c mouse at 5 mg/kg, iv by HPLC-MS/MS analysis; type: ADME, organism-based; details: in vivo; procedure, shortened: as §1
[16] = Tmax in Balb/c mouse at 10 mg/kg, po by HPLC-MS/MS analysis; type: ADME, organism-based; details: in vivo; procedure, shortened: as §1
[17] = AUC (0 to infinity) in Balb/c mouse at 10 mg/kg, po by HPLC-MS/MS analysis; type: ADME, organism-based; set-up: dose 10 mg/kg, route oral, time infinity; details: in vivo; procedure, shortened: as §1
[18] = Half life in Balb/c mouse at 5 mg/kg, ip by HPLC-MS/MS analysis; type: ADME, organism-based; details: in vivo

Activity [1]: inactive
inhibition [2]: inactive
inhibition [3]: inactive
Activity [4]: inactive
Activity [5]: inactive
inhibition [6]: inactive
logD at 24 h [7]: 0.94
remaining at […] [8]: 97.6%
remaining at 2 h [9]: 100%
remaining at 1 h, 1 µM [10]: 82%
remaining at 2 h [11]: 72%
half-life [12]: 2.3 h
AUC(0-inf) [13]: 4100 ng·h/mL
Vd [14]: 4.05 L/kg
clearance [15]: 20.3 mL/min/kg
Tmax [16]: 0.25 h
AUC(0-inf) [17]: 2600 ng·h/mL
half-life [18]: 1.37 h
SMILES: Cc1noc(C)c1-c1ccc(C(=O)N2[C@@H](c3ccccc3Cl)SC[C@H]2C(=O)O)cc1
